# Assay outcomes from PubChem BioAssay.
# Arr AP2 block: blocks beta-arrestin peptide binding to AP2 adaptin | AID 504490 | hit rate 0.31% among 340,000 | inhibition, % at 10 µM | FITC-arrestin peptide / GST-AP2 beads, flow cytometry; AP2 beta2 appendage carries R879A mutation;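 active = inhibition above a set limit, near 3 SD of compounds lacking own fluorescence, cut at about 54% in these data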;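 note: plate controls were DMSO wells for no effect and 5 µM unlabelled arrestin peptide for full effect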
#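 System: GST-tagged AP2 beta2-adaptin appendage (R879A) on 4 µm glutathione beads / Reagent: FITC-arrestin peptide, 50 nM / Detection: HyperCyt-sampled flow cytometry, FL1 channel, ex 488/em 535 nm / Timing: 12 min plus 1 h, RT / Buffer or medium: PBS plus Tween 20 (0.05%) and BSA (0.1%)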
# PolyA inh: inhibitors of polyadenylation in S. cerevisiae; activity score, % at 12 µM; S. cerevisiae SKY197-pL101 polyadenylation reporter, beta-gal luminescence; efflux-impaired pdr1/pdr3 knockout yeast; score 100 = 6 SD above DMSO; hit rate 0.02% among 300,000;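 active = lowest replicate activity score at least 50, where 100 means six control SD above control mean; inconclusive = lowest score under 50 but half or more replicates reach 50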;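 note: yeast exposed to compound for 9 h at 30 °C; higher score means more reporter readthrough which indicates perturbed polyadenylation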
# NLRP3 yeast inh: inhibitors of NALP3 inflammasome in yeast; Yeast reconstituted NLRP3/ASC/caspase-1, beta-gal luminescence, 24 h; inhibition, % at 10 µM; hit rate 0.39% among 330,000;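 active = inhibition of 50% or more; inactive = inhibition below 50%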;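 note: plate controls were induced DMSO wells for no effect and uninduced yeast grown without galactose for full effect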
# NALP1 inh: NALP1 inhibition; hit rate 0.61% among 280,000; inhibition, % at 10 µM; AID 2071; S. cerevisiae NALP1/ASC/caspase-1 growth, X-gal OD620, 72 h; in the data active = inhibition mostly above about 24%, no sharp cut-off; inactive = mostly below about 32%
# DSG3 Ab inh: blocks pemphigus antibody binding to human desmoglein-3 | AID 588358 | hit rate 0.48% among 310,000 | DSG3-coupled beads, scFv-anti-DSG3-GFP binding, flow cytometry; active compounds read low | P32926 | binding (percent of control), % at 10 µM;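 active = binding more than 3 SD below its plate's average and above zero; inconclusive = below that plate limit but binding exactly zero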;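 note: hits lower antibody fragment binding to DSG3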
# Target sequence (P32926 whole entry, looked up, the tested form may be a part): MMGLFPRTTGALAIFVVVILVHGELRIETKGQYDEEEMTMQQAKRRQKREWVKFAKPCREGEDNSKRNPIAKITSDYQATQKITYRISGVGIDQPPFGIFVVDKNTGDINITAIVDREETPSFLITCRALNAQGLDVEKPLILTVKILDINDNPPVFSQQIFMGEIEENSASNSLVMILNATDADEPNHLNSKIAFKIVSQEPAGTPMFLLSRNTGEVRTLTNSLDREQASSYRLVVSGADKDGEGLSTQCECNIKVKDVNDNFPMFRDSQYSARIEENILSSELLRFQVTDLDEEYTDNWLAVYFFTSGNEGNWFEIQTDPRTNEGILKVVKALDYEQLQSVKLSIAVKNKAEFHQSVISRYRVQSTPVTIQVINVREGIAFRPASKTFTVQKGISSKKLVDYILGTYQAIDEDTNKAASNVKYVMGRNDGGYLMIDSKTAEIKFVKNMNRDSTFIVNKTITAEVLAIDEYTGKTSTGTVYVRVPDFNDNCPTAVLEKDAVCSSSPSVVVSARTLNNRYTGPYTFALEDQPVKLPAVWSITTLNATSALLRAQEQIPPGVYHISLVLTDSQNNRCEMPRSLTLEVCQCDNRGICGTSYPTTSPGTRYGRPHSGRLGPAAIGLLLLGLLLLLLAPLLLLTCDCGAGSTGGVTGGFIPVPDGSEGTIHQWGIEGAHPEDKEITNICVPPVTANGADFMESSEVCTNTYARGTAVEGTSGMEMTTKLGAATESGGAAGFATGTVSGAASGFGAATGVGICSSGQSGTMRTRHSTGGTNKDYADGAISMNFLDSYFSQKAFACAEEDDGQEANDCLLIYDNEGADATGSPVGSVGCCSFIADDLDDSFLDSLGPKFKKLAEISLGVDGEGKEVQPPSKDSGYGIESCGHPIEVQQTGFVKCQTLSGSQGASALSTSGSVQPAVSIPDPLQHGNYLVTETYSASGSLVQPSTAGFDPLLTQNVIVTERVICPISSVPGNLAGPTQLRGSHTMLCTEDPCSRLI
# ALR H2O2 inh: inhibitors of human sulfhydryl oxidase ALR | P55789 | AID 485317 | inhibition, % (test concentration not listed) | hit rate 3.8% among 290,000 | purified ALR, DTT oxidation, H2O2 HRP-luminol luminescence;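 active = mean replicate inhibition above about 79%, with every replicate also reaching it, limit read from the data; inconclusive = only one of the two criteria met; inactive = mean below limit and not every replicate reaching it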
# * hit, by the source's call; u = inconclusive; x = no result given. Compounds with a hit are over-represented: about 4.6% of the library has one in this group of screens.
SMILES,Arr AP2 block,PolyA inh,NLRP3 yeast inh,NALP1 inh,DSG3 Ab inh,ALR H2O2 inh
C[C@H]1CN([C@@H](C)CO)C(=O)c2cc(Br)cnc2O[C@H]1CN(C)C(=O)C1CCC1,x,x,x,x,107,x
CCCCn1c(N)c(N(CCOC)C(=O)CCCc2cccs2)c(=O)[nH]c1=O,23,7,11,x,104,5
CC(Cc1ccccc1)NC(=O)c1cc([N+](=O)[O-])ccc1Cl (stereo not given),-8,0,17,36*,110,6
COc1ccc(CN2CCNC(=O)C2CC(=O)NCc2csc(C)n2)c(F)c1 (stereo not given),0,9,8,17,98,-13
Cc1cc(=O)[nH]c2ccc(S(=O)(=O)Nc3ccc(O)cc3)cc12,-6,-2,0,12,106,99*
Cc1ccc(C(=O)N/N=C\c2ccc(-c3ccc([N+](=O)[O-])cc3)o2)cn1,-5,-7,18,17,119,-2
O=C1NC(Cc2ccccc2)c2nc3ccc(Cl)cc3c(=O)n2-c2ccccc21 (stereo not given),x,x,10,x,x,8
CCN(CCNC(=O)Cn1c(=O)sc2ccccc21)c1ccccc1,3,-5,11,8,104,98*
CC(C)Cc1nc2ccccc2[nH]1,-17,10,1,-18,115,-3
CN1CCc2[nH]c3ccc(C(=O)NN)cc3c2C1,0,0,3,14,102,98*
CCOC(=O)c1c(C)n(C)c2cc(Br)c(O)c(O)c12,7,-11,-2,-13,84,7
COCc1ccc(CN2CCCCC2C(=O)Nc2ccc(Oc3ccccc3)nc2)o1 (stereo not given),-9,-13,23,1,111,-3
O=C(NNC(=S)Nc1ccc(Br)cc1Cl)c1ccncc1,3,5,30,22,96,74
COc1ccc(N2CCN(C(=O)c3ccc(CNS(=O)(=O)c4ccc(C)cc4)cc3)CC2)cc1,-2,17,3,-4,x,14
Cc1ccc(S(=O)(=O)N2Cc3ccccc3CC2C(=O)NC(C)(C)C)cc1 (stereo not given),24,10,11,17,112,-1
Cc1oc(-c2ccccc2Cl)nc1CS(=O)CC(=O)NCCc1ccccc1 (stereo not given),2,4,9,21,x,99*
COCCn1c(SCC(=O)Nc2ccccc2OC)nc2ccccc2c1=O,3,-7,14,5,129,0
N/C(=N\OC(=O)CC1CCCCC1)c1ccc(Cl)cc1,29,0,26,32*,x,-21
CCOC(=S)SCC(=O)Nc1nc(C)c(C)s1,8,9,26,x,103,98*
COc1cccc(-c2nc(CS(=O)(=O)CC(=O)NC3CCCCC3C)c(C)o2)c1 (stereo not given),2,-11,6,14,105,93*
CN(C(=O)COC(=O)CCC(=O)c1ccc(F)cc1)C1CCCCC1,33,x,19,x,92,-5
CC1=NN(c2ccccc2)C(=O)/C1=C/C=C/C=C/N(C)C,1,-41,35,-5,99,96*
Cc1ccc(N=Nc2c(N)n(-c3ccccc3)[nH]c2=O)cc1,1,-1,9,-10,-0.7*,1
C=CC[C@@H](CC(=O)N[C@H](CO)Cc1ccccc1)C(=O)NC[C@H](OC(=O)[C@@H](CC=C)Cc1ccc(F)cc1)c1ccccc1,-9,x,10,x,106,1
Cc1cc(C)nc(SCc2ccc(C(=O)N/N=C/c3ccccc3C(=O)O)cc2)n1,-5,-12,9,-5,100,91*
SMILES,Arr AP2 block,PolyA inh,NLRP3 yeast inh,NALP1 inh,DSG3 Ab inh,ALR H2O2 inh
O=C(CCC(=O)N1CCN(c2ccccc2F)CC1)N1CCN(c2ccccc2)CC1,4,-1,12,7,77*,x
Cc1sc(NC(=O)CSc2nnc(COc3ccccc3)n2C)c(C#N)c1C,-4,-5,-5,6,99,-1
Cc1sc2nc(CN3CCC(C)CC3)nc(Cl)c2c1C,x,16,14,41,x,97*
COc1ccccc1C(CNC(=O)CN1C(=O)NC(C)(c2ccc3ccccc3c2)C1=O)N1CCCC1 (stereo not given),-4,x,x,x,109,x
COc1cc(/C=N/NC(=O)c2cccnc2)cc(Br)c1O,8,17,22,9,112,81*
NC(=O)CSc1nnc(-c2ccccn2)n1Cc1ccco1,-1,13,9,25,114,-2
COc1ccc2c(c1)CC(C)C/C2=N\NC(=O)c1ccco1 (stereo not given),9,-1,33,3,99,-3
Cc1occc1-c1nnc(SCC(=O)Nc2nc(-c3ccccc3)cs2)o1,-7,-8,6,-12,103,-8
